Source: PubChem BioAssay
Arrestin-AP2 inh: inhibitors of beta-arrestin/AP2 binding, primary screen, biochemical, GPCR trafficking, flow cytometry; FITC-arrestin peptide / GST-AP2 beads; AP2 beta2 appendage carries R879A mutation; inhibition, % at 10 µM; actives 0.31% (n = 340,000);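 active = inhibition above a set limit, near 3 SD of compounds lacking own fluorescence, cut at about 54% in these data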;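 note: plate controls were DMSO wells for no effect and 5 µM unlabelled arrestin peptide for full effect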
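System: GST-tagged AP2 beta2-adaptin appendage (R879A) on 4 µm glutathione beads / Reagent: FITC-arrestin peptide, 50 nM / Detection: HyperCyt-sampled flow cytometry, FL1 channel, ex 488/em 535 nm / Timing: 12 min plus 1 h, RT / Buffer or medium: PBS plus Tween 20 (0.05%) and BSA (0.1%)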
MIN6 prolif: inducers of MIN6 beta-cell proliferation, primary screen, ATP luminescence, uHTS; MIN6 cells proliferation, ATPlite luminescence, 48 h; cells starved in 0.2% serum; 100% = growth in 10% serum; proliferation, % at 10 µM; actives 0.29% (n = 330,000);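 active = compounds whose signal lies at least 3.5 SD above the mean of all wells on their plate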;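 note: 0% = DMSO-treated cells in low-serum medium and 100% = 10% serum control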
T cell HTS: modulators of CD8 T cell-vesicle binding, primary screen, mouse 2C CD8+ T cells, flow cytometry. response (vesicle binding), % at 7 µM. AID 2052, 2009. actives 0.068% (n = 330,000). 2C CD8+ T cell-vesicle binding; active compounds read low;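 active = response, share of CD8 T cells binding vesicles, and their 90th percentile fluorescence all below set limits, cut at about 80% in these data, passing the limit was not always enough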;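 note: values below 100% mean blocked vesicle binding to the CD8+ T cells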
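incubation = binding step 1.5 h, 37 °C, antibody labelling 20 min, ice | test system = 2C mouse CD8+ T cells | read-out basis = percent CD8+ FL2 mean versus row control | controls = Peptide-free naked vesicles (low) and QL9 vesicles with 0.7% DMSO vehicle (high) | detection = flow cytometry of vesicle-bound cells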
Xi reactivation: activators of inactive X chromosome reactivation, primary screen, imaging, XiGFP fibroblasts, GFP high-content imaging, set 2; actives 0.055% (n = 360,000); AID 743238, 2013; XiGFP mouse fibroblasts, % GFP-positive cells imaging, 3 d; cells co-treated with 5-aza-dC sensitizer; scaled so ellipticine positive control = 100%; activation, % at 7.58 µM;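 active = mean normalized replicate activation at least 10% and every replicate at or above 10%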;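 note: 0% = median of on-plate neutral control wells and 100% = ellipticine 6 µM median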
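Material: SV40-immortalized XiGFP fibroblast cells, line 68-5-11 | Buffer or medium: DMEM containing 5-aza-dC | Dosing: One concentration, pinned | Times: 3 d treatment, 15 min room-temperature fixation | Controls: Ellipticine 6 µM positive control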
NTR1 agonist: agonists of human NTR1, primary screen, imaging, U2OS cells, beta-arrestin-GFP, high content; Neurotensin receptor type 1 (Homo sapiens), P30989; NTR1-U2OS beta-arrestin-GFP spot imaging, agonist mode; activation, % at 20 µM; actives 0.17% (n = 330,000); AID 493036, 2011;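 active = activation at or above 40% of the spot to cytoplasm intensity ratio, with at least 20 cells analyzed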;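 note: 0% = DMSO without peptide and 100% = 100 nM NTR1 peptide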
Target sequence (P30989 whole entry, looked up): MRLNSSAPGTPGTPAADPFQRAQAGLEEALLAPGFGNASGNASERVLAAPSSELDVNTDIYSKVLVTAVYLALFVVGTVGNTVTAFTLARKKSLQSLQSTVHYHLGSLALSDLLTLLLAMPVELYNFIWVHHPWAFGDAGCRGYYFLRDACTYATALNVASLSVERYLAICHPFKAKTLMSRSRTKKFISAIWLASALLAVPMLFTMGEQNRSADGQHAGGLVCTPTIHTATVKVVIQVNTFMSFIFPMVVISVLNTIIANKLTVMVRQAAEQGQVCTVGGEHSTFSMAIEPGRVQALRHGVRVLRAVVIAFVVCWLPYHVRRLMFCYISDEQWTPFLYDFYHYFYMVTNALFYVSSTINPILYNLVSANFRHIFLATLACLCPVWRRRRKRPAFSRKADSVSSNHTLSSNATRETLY
V-ATPase pH: regulators of yeast V-ATPase proton pumping, primary screen, pHLuorin cytosolic pH fluorescence; AID 504577, 2011; actives 0.37% (n = 350,000); S. cerevisiae; response, % at 10 µM; in the data active = response mostly above about 7.3%, no sharp cut-off; inactive = mostly below about 5.4%; note: actives read high
The depositor's hits bear a star; . = not tested or not shown. This is a sample that favours compounds with a hit; in the whole collection about 0.89% have one here.

SMILES	Arrestin-AP2 inh	MIN6 prolif	T cell HTS	Xi reactivation	NTR1 agonist	V-ATPase pH
NC(=O)c1c(NC(=O)c2cccnc2Cl)sc2c1CCCC2	26.1	0.0	0.0*	0.0	2.2	-2.5
CCC(=O)N1CC2(C1)[C@H](c1ccccc1)[C@H](CO)N2C(=O)NC(C)C	.	.	.	0.1	.	.
C=CCn1c(SCC(=O)N(CC)C2CCS(=O)(=O)C2)nc2sc3c(c2c1=O)CCC3 (centres undefined)	39.2	-1.6	318.0	136.8*	-0.4	5.5
Cc1ccc(C)c(N=Nc2ccc(O)c3ncccc23)c1	102.9*	-5.4	190.6	1.8	1.1	13.5
COC1=CC(=O)c2c(ccc3ncnc(N)c23)C1=O	10.5	.	.	18.9*	.	-0.1
CCC(C)Nc1nc(-c2cccc(OC)c2O)nc2ccccc12 (centres undefined)	1.6	-2.1	479.7	.	19.4	-2.4
NS(=O)(=O)c1cccc(NC(=O)COC(=O)Cc2ccc(S(=O)(=O)N3CCOCC3)s2)c1	16.9	.	.	139.9*	.	3.3
Cc1ccc(CCNC(=O)CCNS(=O)(=O)c2ccc3c(c2)c(=O)n(C)c(=O)n3C)cc1	8.7	-3.2	472.0	.	-0.3	19.8*
COC(=O)C1=NNC(C(=O)c2ccco2)C1c1ccccc1 (centres undefined)	5.0	-1.2	360.9	0.0	-0.5	0.5
C[C@@H]1CN([C@H](C)CO)S(=O)(=O)c2ccc(C3=CCCCC3)cc2O[C@H]1CN(C)Cc1cccc(C(=O)O)c1	.	.	.	-0.2	.	.
CCOC(=O)c1[nH]c2ccc(OC)cc2c1NC(=O)CN1CCSCC1	13.4	0.0	659.6	.	-2.4	24.9*
CCN1C(=O)[C@H]2[C@@H](c3ccc(C)cc3)N3C(=O)N(c4cccc(Br)c4)C(=O)[C@@]3(Cc3ccccc3)[C@H]2C1=O	0.8	-3.0	545.6	-0.1	3.5	13.3*
N#Cc1c2ccc(OCC(N)=O)cc2n2ccccc12	0.1	8.1*	403.2	0.4	0.2	-3.0
C[C@@H]1CCCCO[C@@H](CN(C)Cc2ccc(C(=O)O)cc2)[C@H](C)CN([C@H](C)CO)C(=O)c2cc(NC(=O)c3ccccc3)ccc2O1	.	.	.	0.0	.	.
COc1ccc(CN(C)Cc2nc(Cc3ccccc3Cl)no2)cc1OC	-14.6	-3.4	268.1	33.1*	3.4	-3.9
CC(C)NC(=O)Nc1ccc2c(c1)CC(=O)N(C)C[C@H](C)[C@H](CN(C)C(=O)NC(C)C)O2	.	.	.	-0.1	.	.
COc1ccc2c(c1)c(C(C)=O)c(C)n2C	-19.7	4.3	390.1	1.9	0.9	-0.9
CN(C)CC(=O)N1[C@@H](CO)[C@@H](c2ccccc2)C12CN(C(=O)C1CCCC1)C2	.	.	.	0.0	.	.
O=C(O)c1ccc(N=Nc2c(O)[nH]c3ccc(Br)cc23)cc1	2.5	-2.5	104.2	0.0	1.6	-3.0
O=C1c2cccc3c([N+](=O)[O-])ccc(c23)C(=O)N1O	-4.0	-6.0	156.9	16.8*	1.6	-4.2
O=C1Nc2ccccc2C12OCCS2 (centres undefined)	.	-1.9	0.0*	.	-2.0	.
COc1cccc(OC)c1C(=O)OCC(=O)NCC(C)C	41.4	-0.6	357.9	0.0	0.9	0.1
CCc1cccc2cc3c(N)c(C(=O)Nc4ccc(S(=O)(=O)N5CCCC5)cc4)sc3nc12	3.7	.	687.2	89.2*	.	-1.1
Cc1ccccc1Nc1nc(N)nc(CSc2nnnn2-c2ccccc2)n1	9.4	-1.1	463.1	.	0.8	13.1*
CCOC(=O)C1=C(COC(=O)c2cccs2)NC(=O)NC1C (centres undefined)	6.7	-1.6	204.9	-0.7	0.5	-0.5
SMILES	Arrestin-AP2 inh	MIN6 prolif	T cell HTS	Xi reactivation	NTR1 agonist	V-ATPase pH
Cc1ccc(-c2ccc3c(c2)O[C@@H](CN(C)C(=O)C2CC2)[C@H](C)CN([C@H](C)CO)S3(=O)=O)cc1	.	.	.	0.0	.	.
CC1(C)CC(=O)C2=C(C1)Nc1ccccc1NC2c1cccs1 (centres undefined)	-0.8	2.0	240.4	0.3	-1.6	0.2
O=C(CN1CCOCC1)N[C@@H]1CC[C@@H](CCNC(=O)C2CCC2)O[C@@H]1CO	.	.	.	1.7	.	.
CC1CCCN(C(C(=O)Nc2ccc3c(c2)OCO3)c2ccccc2)C1 (centres undefined)	20.3	-3.8	222.1	-0.1	-0.8	13.5*
N#C/C(=C\c1ccc([N+](=O)[O-])o1)c1nc2ccccc2[nH]1	.	-6.1	406.1	62.3*	-4.1	.
O=C1CN(C(=O)c2ccc(F)cc2)c2ccccc2N1	-10.4	-1.8	25.9*	0.0	-0.8	0.9
COc1ccc(CCNC(=S)NCCc2ccc(OC)c(OC)c2)cc1OC	1.6	-3.5	66.0*	0.4	0.6	-1.0
Cc1ccccc1NC(=O)c1cc2ccccc2o1	10.2	-4.7	232.5	0.0	1.8	14.1*
CN(C)CCNC(=O)COc1cccc2c1OC(C)(C)C2	-0.5	0.9	285.1	-0.1	-0.3	-1.7
CC[C@H](C)[C@@H](C(=O)NCCCCCCCCCCC(=O)N1CCN(C(=O)OC(C)(C)C)CC1)n1cc(CCCCCNC(=O)OC(C)(C)C)nn1	2.5	-7.8	262.1	0.2	1.3	0.8
CC1=CN2C(=N)/C(=C/c3ccc([N+](=O)[O-])o3)C(=O)N=C2S1	-9.0	.	930.6	0.2	.	142.8*
C[C@H](CO)N1C[C@H](C)[C@H](CN(C)Cc2ccc(F)cc2)Oc2ncc(C3=CCCC3)cc2C1=O	.	.	.	-0.1	.	.
CCOc1ccc(C(=O)C(CCC(CN(C)C)C(=O)c2ccc(OCC)cc2)CN(C)C)cc1 (centres undefined)	-7.1	.	.	4.0	.	9.6*
COc1ccccc1C(=O)OCC(=O)NC1CCCC1	-164.7	-1.0	202.2	0.0	-1.4	258.9*
CC(NC(=O)Cc1ccc(F)cc1)c1ccccc1 (centres undefined)	2.2	-2.4	64.4*	.	19.1	-2.6
CC(C)CC#Cc1ccc2c(c1)O[C@H](CN(C)C(=O)c1ccccn1)[C@H](C)CN([C@@H](C)CO)S2(=O)=O	.	.	.	-1.7	.	.
COc1ccc(CC(=O)N2CCC3(CC2)NCCc2[nH]cnc23)cc1	-3.7	1.2	277.3	0.0	-1.2	0.5
O=S(=O)(Nc1cc(Sc2cccc3cccnc23)c(O)c2ccccc12)c1ccccc1	.	.	.	52.8*	.	.
S=C(Nc1cc(Cl)cc(Cl)c1)NC1CCN(Cc2ccccc2)CC1	46.1	-7.3	333.9	0.2	52.4*	-2.1
CC(C)(C)c1cc(/C=N/O)cc(C(C)(C)C)c1O	3.9	0.0*	376.1	-0.1	-0.3	2.7
COc1ccc2c3c([nH]c2c1)[C@@H](CO)N(C(=O)C1CCC1)CC31CCN(C(=O)c2ccccn2)CC1	.	.	.	0.4	.	.
